Results on 19 molecules are retold here after ChEMBL document CHEMBL1136928, “Novel orally bioavailable gamma-secretase inhibitors with excellent in vivo activity” (J Med Chem, 2009).

Molecules are shown by their SMILES. The source made the active and inactive calls. The calls are words filed in the database; no cut-off is given here. Where only a bound is given, the exact number is not on record here.

Data set [1] can be described thus: Inhibition of gamma secretase assessed as amyloid beta40 production.
Data set [2] can be described thus: Bioavailability in rhesus monkey. In kind it is ADME, organism-based, Macaca mulatta. Conditions: in vivo.
The test system of data set [3] is Mus musculus. As to the kind of experiment: Reduction in amyloid beta40 production in po dosed human betaAAP overexpressing YAC mouse forebrain after 4 hrs. In kind it is functional. The conditions noted are these: Brain. An outline of the steps: (§1)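 APP-YAC transgenic mice overexpressing human βAPP; oral dosing as suspension in 0.5% methocel, 3 mg/kg (also 0.3 and 1 mg/kg for dose–response). Soluble Aβ(40) in forebrain measured 4 h post-dose; reduction expressed relative to vehicle-treated animals; ED50 from dose–response.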

Data set [4] is described as follows: Bioavailability in rat. In kind it is ADME, organism-based. The conditions noted are these: in vivo.
A short description of data set [5]: Bioavailability in dog. In kind it is ADME, organism-based, Canis lupus familiaris. Conditions: in vivo.
For data set [6], the system named is Mus musculus. As to the kind of experiment: Reduction in amyloid beta40 production in human betaAAP overexpressing YAC mouse forebrain at 3 mg/kg, po after 4 hrs relative to control. In kind it is functional. Also on record: scale not given: the % may be the effect or the level left. An outline of the steps:
as §1

Data set [7] is described as follows: Half life in dog. In kind it is ADME, organism-based, Canis lupus familiaris. Conditions: in vivo.
The nature of data set [8]: Half life in rhesus monkey. In kind it is ADME, organism-based, Macaca mulatta. Conditions: in vivo.
A short description of data set [9]: Half life in rat. In kind it is ADME, organism-based. Conditions: in vivo.
Another data set has as its target Gamma-secretase. The experiment in a line: Inhibition of gamma secretase in human SH-SY5Y cells by HTRF assay. In kind it is cell-based.
A short description of data set [10]: Inhibition of gamma secretase assessed as amyloid beta42 production.

In the case of `Cn1nc(-c2ccc3c(c2)C[C@H]2CC[C@@H](C3)[C@]23CN(CC(F)(F)F)S(=O)(=O)N3)cc1-c1ccc(F)cc1`, the outcome in data set [1] and in data set [10] was Active. In addition, the bioavailability stood at 45% in data set [2], 35% in [4] and 42% in data set [5]. In the data set on Mus musculus [3], the ED50 came to 1 mg/kg. This molecule gave an Activity in the data set on Mus musculus [6] of 84%. For the same molecule, the half-life was above 10 h in data set [7], 16 h in data set [8] and 2 h in data set [9]. In addition, the IC50 against Gamma-secretase amounted to 0.06 nM.
In turn, `O=S1(=O)N[C@@]2(CN1CC(F)(F)F)[C@@H]1CC[C@H]2Cc2ccc(-c3cn(-c4ccccc4F)cn3)cc2C1` returned an IC50 on Gamma-secretase of 0.17 nM.
Still for that read-out and setting: for `Cn1nc(-c2ccc3c(c2)C[C@H]2CC[C@@H](C3)[C@]23CN(CC(F)(F)F)S(=O)(=O)N3)cc1-c1ccc(Cl)c(Cl)c1` the value was 0.41 nM; for `O=S1(=O)N[C@@]2(CN1CC(F)(F)F)[C@@H]1CC[C@H]2Cc2ccc(-c3cn(-c4ccc(Cl)c(Cl)c4)cn3)cc2C1`, 0.42 nM.
In turn, `Cn1nc(-c2ccc3c(c2)CC2CCC(C3)C23CN(CC(F)(F)F)S(=O)(=O)N3)cc1-c1ccccc1F` (racemic) showed an IC50 at Gamma-secretase of 0.21 nM.
Same read-out and setting: for `Cn1nc(-c2ccc3c(c2)C[C@H]2CC[C@@H](C3)[C@]23CN(CC(F)(F)F)S(=O)(=O)N3)cc1-c1ccc(F)cc1F` the value was 0.06 nM; for `O=S1(=O)N[C@@]2(CN1CC(F)(F)F)[C@@H]1CC[C@H]2Cc2ccc(-c3ncc(-c4ccc(F)cc4)s3)cc2C1`, 0.42 nM; for `O=S1(=O)N[C@@]2(CN1CC(F)(F)F)[C@@H]1CC[C@H]2Cc2ccc(-c3cn(-c4ccc(F)c(F)c4)cn3)cc2C1`, 0.12 nM.
On the same count and under the same terms, as for `Cn1nc(-c2ccc3c(c2)C[C@H]2CC[C@@H](C3)[C@]23CN(CC(F)(F)F)S(=O)(=O)N3)cc1-c1ccc(Cl)cc1`, the figure is 0.07 nM; as for `O=S1(=O)N[C@@]2(CN1CC(F)(F)F)[C@@H]1CC[C@H]2Cc2ccc(-c3cn(-c4cccc(F)c4)cn3)cc2C1`, 0.82 nM.
On the same count and under the same terms, for `O=S1(=O)N[C@@]2(CN1CC(F)(F)F)[C@@H]1CC[C@H]2Cc2ccc(-c3cn(-c4ccc(F)cc4F)cn3)cc2C1` the value was 0.06 nM; for `Cn1nc(-c2ccc3c(c2)C[C@H]2CC[C@@H](C3)[C@]23CN(CC(F)(F)F)S(=O)(=O)N3)cc1-c1cccc(F)c1` (racemic), 0.46 nM.
Molecule `O=S1(=O)N[C@@]2(CN1CC(F)(F)F)[C@@H]1CC[C@H]2Cc2ccc(-c3cn(-c4ccc(Cl)cc4)cn3)cc2C1` returned an IC50 against Gamma-secretase of 0.08 nM.
Molecule `Cn1nc(-c2ccc(F)cc2)cc1-c1ccc2c(c1)CC1CCC(C2)C12CN(CC(F)(F)F)S(=O)(=O)N2` (racemic) displayed a half-inhibitory concentration (IC50) against Gamma-secretase of 1.65 nM.
Molecule `O=S1(=O)N[C@@]2(CN1CC(F)(F)F)[C@@H]1CC[C@H]2Cc2ccc(/C=C/CN3CCC(C(F)(F)F)CC3)cc2C1` came in with a median effective dose (ED50) in the data set on Mus musculus [3] of 17 mg/kg. At Gamma-secretase, this molecule yielded a half-maximal inhibitory concentration (IC50) of 0.24 nM.
On Gamma-secretase, `O=S1(=O)N[C@@]2(CN1CC(F)(F)F)[C@@H]1CC[C@H]2Cc2ccc(-c3ncn(-c4ccc(F)cc4)n3)cc2C1` came in with an IC50 of 0.15 nM.
Turning to `O=S1(=O)N[C@@]2(CN1CC(F)(F)F)[C@@H]1CC[C@H]2Cc2ccc(-c3cn(-c4ccc(F)cc4)cn3)cc2C1`, the Activity in the data set with Mus musculus [6] is 66%. At Gamma-secretase, this molecule returned an IC50 of 0.03 nM.
As for `Cn1nc(-c2ccc3c(c2)C[C@H]2CC[C@@H](C3)[C@]23CN(CC(F)(F)F)S(=O)(=O)N3)cc1-c1ccc(F)c(F)c1`, half-maximal inhibition against Gamma-secretase (IC50) was put at 0.06 nM.
In the case of `O=S1(=O)N[C@@]2(CN1CC(F)(F)F)[C@@H]1CC[C@H]2Cc2ccc(-c3ncc(N4CCC(C(F)(F)F)CC4)s3)cc2C1`, the IC50 on Gamma-secretase came out at 0.34 nM.
